# Compounds with a hit are over-represented: about 8.9% of the library has one in this group of screens.
# Lmaj promast: Leishmania major promastigote growth inhibition, primary screen; hit rate 9% among 200,000; inhibition, % at 10 µM; Leishmania major promastigotes, resazurin fluorescence viability; in the data active = inhibition above about 50%;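 also: promastigotes grown with compound for 44 hours at 28 °C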
# Dynein transport: inhibitors of GR-EGFP nuclear translocation, primary screen, dynein cargo transport inhibitor project, imaging, high-content, 3617.4 mouse cells | hit rate 0.47% among 220,000 | test concentration mostly 20 µM; stimulated with dexamethasone, 1 µM; hits give low values | z-score, hits read low;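 active = plate z-score of nuclear minus cytoplasmic receptor signal below a set negative limit, without overly bright fluorescence or cell loss, cut at about -3.5 in these data, passing the limit was not always enough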;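 also: z-score of nuclear minus cytoplasmic ring GR-EGFP intensity difference per well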
#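 Buffer or medium: tetracycline-free induction medium containing charcoal-stripped FBS / Reagent: dexamethasone agonist, 1.0 µM final, for 30 min / Technique: automated 10x imaging of fixed Hoechst-stained cells / Times: induction 48 h, compound 1 h, agonist 30 min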
# HSV replic up: enhancers of HSV replication in host cells, fold increase, host cell viability; HSV replication augmentation in cells; maximum fold increase; hit rate 0.005% among 220,000; in the data active = maximum fold increase above about 1.5; inconclusive = no clear call, values can overlap the other calls; tested in PC3 cells
# MT stabilizer: microtubule stabilizers in HeLa cells, primary screen, imaging, high-content imaging | HeLa tubulin immunostaining HCS, 24 h; share of cells brighter than vehicle mean+2SD | % tubulin-high responders, % at 10 µM | hit rate 0.83% among 200,000;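 active = plate Z-score above 3 for both tubulin-high and condensed-nucleus cell shares, with cell loss under 80%, at 10 µM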;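 also: anti alpha tubulin signal scored within the nucleus-defined area of each cell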
# bCat nuc transl: modulators of beta-catenin nuclear translocation, primary screen, imaging, HeLa cells, immunofluorescence, high-content; nuclear translocation activity, % at 5 µM; hit rate 0.3% among 190,000;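 active = nuclear translocation activity above 50% at 5 µM, with a well cell count of 50 or more; inconclusive = wells under 50 cells across six images, flagged as toxic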;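 also: per-cell ratio of nuclear to cytoplasmic median beta-catenin stain intensity; plate controls were DMSO negative control for no effect and GSK-3 inhibitor IX positive control for full effect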
#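 System: Human HeLa cells, endogenous beta-catenin | Compound dosing: 5 µM primary, 0.02–20 µM confirmation | Timing: 24 h compound exposure at 37°C, 5% CO2 | Measured by: Fluorescence imaging of beta-catenin antibody stain plus DAPI | Read-out basis: % activation of per-cell nuclear versus cytoplasmic median beta-catenin signal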
# Starred values were filed as active, the others as inactive; i = inactive; ? = inconclusive; . = no result given.
SMILES,Lmaj promast,Dynein transport,HSV replic up,MT stabilizer,bCat nuc transl
S=C(Nc1ccccc1)N1CCN(C/C=C/c2ccccc2)CC1,39,0.58,i,1,2
S=c1nccc(-c2cccs2)[nH]1,-11,-0.015,i,2,-1
Cc1ccc2c(CC(=O)OCC(=O)Nc3ccc(Cl)cn3)coc2c1,51*,-0.39,i,2,-1
CC(C)COC(=O)Nc1nnc(Cc2ccccc2)s1,-7,0.98,i,3,-1
c1csc(COc2ccccc2CNC2CCCCC2)c1,81*,-0.64,i,6,-1
CCOCCCNC(=O)/C(C#N)=C/c1cc(Br)c(O)c(Br)c1,.,0.63,i,.,50*
O=[N+]([O-])c1ccc(/C=N/Nc2nc(-c3ccccc3)c3cc(Br)ccc3n2)o1,93*,0.31,.,2,.
O=C(NCC(c1cccnc1)N1CCN(c2ccccc2F)CC1)c1ccccc1 (centres undefined),84*,-0.99,i,1,-1
COc1ccc(OC)c(/C(O)=C/C(=O)C(=O)Nc2cc(C)cc(C)c2)c1,35,-0.37,i,1,.
Cc1cc(C)n(-c2nnc(C)n2N)n1,-4,-0.38,i,8,2
COc1ccc(C[C@H]2CN3C(=NC[C@@H]3Cc3ccccc3)N2CCNC(=O)CCC2CCCCC2)cc1,58*,0.2,i,18,-1
O=C(Nc1nc(-c2ccc3c(c2)OCCO3)cs1)c1ccc(S(=O)(=O)N2CCCCC2)cc1,86*,3.4,i,2,2
COc1ccccc1NC(=O)c1oc2ccccc2c1NC(=O)c1cc(OC)c(OC)c(OC)c1,-2,-3.8,.,36*,.
CC1(C)Cc2c(c(N3CCOCC3)nc3snc(NC(=O)c4ccccc4)c23)CO1,-1,0.14,i,3,.
C=CCn1c(C)cc(C(=O)CN2NS(=O)(=O)c3ccccc3C2=O)c1C,32,1.6,i,8.6*,2
O=C(COc1ccccc1)N/N=C/c1ccc2c(c1)OCO2,1,-1.4,i,5,0
O=C(CCc1nc2ccccc2[nH]1)Nc1ccccc1,0,-0.4,i,3,0
CC1CN(S(=O)(=O)c2cccc(C(=O)OCc3cc(=O)oc4cc(O)ccc34)c2)CC(C)O1 (centres undefined),96*,0.4,i,3,.
Cc1ccc(N2C(=O)C3C4C=CC(CNC(=S)Nc5ccc(F)cc5)(O4)C3C2=O)cc1 (centres undefined),67*,0.12,i,1,-4
CCC(C)C1=CC(=Nc2c(C)n(C)n(-c3ccccc3)c2=O)C=C(C(C)CC)C1=O (centres undefined),-2,-0.56,i,3,-4
CCOC(=O)Cc1csc(NC(=S)NC(=O)CC(C)C)n1,54*,0.81,i,3,0
COc1ccc(/C=N/n2cncn2)cc1Cn1cc([N+](=O)[O-])cn1,.,0.11,i,.,-1
Cc1ccc(C(OC(=O)c2ccco2)C(=O)NCc2cccs2)cc1 (centres undefined),56*,1,i,3,-1
O=c1[nH]c(Nc2nc3ccccc3o2)nc2c1CCCC2,95*,0.098,i,3,14
COc1cc(NS(=O)(=O)c2ccc(C)c(C)c2)c(OC)cc1Cl,1,0.32,i,2,0
SMILES,Lmaj promast,Dynein transport,HSV replic up,MT stabilizer,bCat nuc transl
CCCCC(=O)Nc1nc(C)c(-c2csc(Nc3ccccc3OC)n2)s1,95*,-0.15,i,33,8
Cc1ccc(N(CC(=O)NCCSCc2ccco2)S(=O)(=O)c2ccc(C)cc2)cc1,11,-0.62,i,1,-1
O=C(Nc1ccc2c(c1)CCC2)c1ccc(F)c(S(=O)(=O)N2CCOCC2)c1,78*,-0.03,i,1,-2
Cc1ccc(SCC(=O)N(C)C2CCS(=O)(=O)C2)cc1 (centres undefined),-4,-0.66,i,4,1
Cc1ccc(/C=C/C(=O)Nc2ccc([N+](=O)[O-])cc2)o1,9,-1,i,1,1
CC(C)CCNC(=O)C(c1ccco1)N(Cc1cccs1)C(=O)Cn1nnc2ccccc21 (centres undefined),39,1.5,i,3,-6
Cc1cccc(NC(=O)NC2CC3CCC(C2)N3Cc2ccco2)c1 (centres undefined),8,-0.97,i,2,0
Cc1noc(C)c1COC(=O)C1CCN(C(=O)c2ccc(Cl)cc2)CC1,2,0.19,i,3,-1
Cc1cc(C)cc(OCc2ccc(C(=O)N3N=C(C(F)F)CC3(O)C(F)F)o2)c1 (centres undefined),1,-0.5,.,2,-1
CCOC(=O)c1c(C)c(-c2ccccc2)n(CC(=O)NCCCN(CC)CC)c1C,51*,0.2,i,3,-2
O=C(CCc1ccccc1)Nc1nnc(-c2cccs2)o1,57*,0.046,i,7,.
CCOC(=O)/C(C#N)=C/c1cccc([N+](=O)[O-])c1,.,0.013,i,.,-3
Cn1c(CN2CCN(C(=O)c3ccc(F)cc3)CC2)nc2cc([N+](=O)[O-])ccc21,64*,-0.63,i,3,-1
COc1ccccc1NC(=O)COC(=O)c1ccc2c(c1)nc(C)n2-c1ccccc1,57*,-1.1,i,2,0
CC(=O)Oc1ccc(-c2cccc(C(=O)NCC(=O)O)c2)cc1,-4,-0.028,i,4,-2
O=C(Cn1c(=O)oc2cc(S(=O)(=O)N3CCCC3)ccc21)Nc1ccc(C(F)(F)F)cc1,52*,0.68,i,1,2
O=C1CC(NNc2ccccc2)C(=O)N1c1ccccc1 (centres undefined),62*,0.019,i,1,1
CCOC(=O)C1=C(CNCc2ccc(C)cc2)NC(=O)NC1c1cc(C)ccc1C (centres undefined),100*,0.15,i,2,-2
COc1cccc(NC(=O)c2cc(CN3C(=O)c4ccccc4C3=O)ccc2OC)c1,89*,3.5,i,3,.
COc1ccc(Cl)cc1N(CC(=O)N/N=C/c1ccc(OC(C)C)cc1)S(=O)(=O)c1ccc(C)c([N+](=O)[O-])c1,98*,-0.3,i,3,0
CCC(CC)C(=O)Nc1cccc(C(=O)N2CCOCC2)c1,-1,3.1,i,7,0
CC(C)(C)CC(=O)Nc1cc(S(=O)(=O)N2CCCCCC2)ccc1Cl,5,0.1,.,2,1
Fc1ccc(-n2cc(CNCCc3ccccn3)c(-c3ccccc3Cl)n2)cc1,37,-0.71,i,2,-2
CCc1cc2c(cc3c(=O)n(CC(=O)NCCCN(CC)CC)nc(CC)n32)s1,92*,0.73,i,1,0
Cc1cc(NS(=O)(=O)c2ccc(NC(=S)NC(=O)c3ccccc3)cc2)no1,66*,0.88,i,3,0
CC1=NN(C(N)=S)C(=O)C1N=Nc1ccccc1C (centres undefined),8,-0.43,i,4,2
Cc1ccc(C(=O)Nc2ccc(N3CCCC3)cc2)cc1,4,-0.56,i,5,-2
O=C(CS(=O)(=O)c1cn(Cc2ccc(Cl)cc2)c2ccccc12)N1CCCC1,-3,1,i,3,.

# Source: PubChem
